Reference: ChEMBL document CHEMBL3044618, “Repellent constituents of essential oil of Cymbopogon distans aerial parts against two stored-product insects” (2011)

Assays:
Type in all cases: functional
[1] = system: Liposcelis bostrychophila; assay: Insecticidal activity against adult Liposcelis bostrychophila (booklice) assessed as repellent activity at 6.4 nL/cm2 after 2 hr
Outline: (§1)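 Adult booklice, about 2 weeks old, from dark cultures at 28–30 °C and 70–80% RH on milk powder/active yeast/flour (1:1:1). Half of a 6 cm filter paper received 150 μL of sample in acetone; the other half received acetone; both were air-dried. Papers were placed in Fluon-coated 6 cm Petri dishes. Insects on each half were counted at 2 and 4 h. PR = (Nc−Nt)/(Nc+Nt)×100. Five replicates, repeated three times.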

Tribolium castaneum [2] = assay: Insecticidal activity against adult Tribolium castaneum (red flour beetle) assessed as repellent activity at 16 nL/cm2 after 4 hr
Outline: (§2)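 Adult T. castaneum, about 2 weeks old, reared on wheat flour plus yeast (10:1, w/w) in the dark at 28–30 °C and 70–80% RH. In Fluon-coated 9 cm dishes, half of a 9 cm filter paper received 500 μL of acetone solution and the other half received acetone, then both were air-dried. Insects on each half were counted at 2 and 4 h. Percent repellency was computed from the counts. Five replicates, three runs.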

[3] = system: Liposcelis bostrychophila; assay: Insecticidal activity against adult Liposcelis bostrychophila (booklice) assessed as repellent activity at 13 nL/cm2 after 2 hr; outline: as §1
[4] = system: Liposcelis bostrychophila; assay: Insecticidal activity against adult Liposcelis bostrychophila (booklice) assessed as repellent activity at 26 nL/cm2 after 2 hr; outline: as §1
[5] = system: Liposcelis bostrychophila; assay: Insecticidal activity against adult Liposcelis bostrychophila (booklice) assessed as repellent activity at 3.2 nL/cm2 after 2 hr; outline: as §1
[6] = system: Liposcelis bostrychophila; assay: Insecticidal activity against adult Liposcelis bostrychophila (booklice) assessed as repellent activity at 6.4 nL/cm2 after 4 hr; outline: as §1
[7] = system: Liposcelis bostrychophila; assay: Insecticidal activity against adult Liposcelis bostrychophila (booklice) assessed as repellent activity at 26 nL/cm2 after 4 hr; outline: as §1
Tribolium castaneum [8] = assay: Insecticidal activity against adult Tribolium castaneum (red flour beetle) assessed as repellent activity at 0.0016 nL/cm2 after 2 hr; outline: as §2
Tribolium castaneum [9] = assay: Insecticidal activity against adult Tribolium castaneum (red flour beetle) assessed as repellent activity at 16 nL/cm2 after 2 hr; outline: as §2
Tribolium castaneum [10] = assay: Insecticidal activity against adult Tribolium castaneum (red flour beetle) assessed as repellent activity at 0.16 nL/cm2 after 2 hr; outline: as §2
[11] = system: Liposcelis bostrychophila; assay: Insecticidal activity against adult Liposcelis bostrychophila (booklice) assessed as repellent activity at 13 nL/cm2 after 4 hr; outline: as §1
[12] = system: Liposcelis bostrychophila; assay: Insecticidal activity against adult Liposcelis bostrychophila (booklice) assessed as repellent activity at 1.6 nL/cm2 after 2 hr; outline: as §1
Tribolium castaneum [13] = assay: Insecticidal activity against adult Tribolium castaneum (red flour beetle) assessed as repellent activity at 0.0016 nL/cm2 after 4 hr; outline: as §2
Tribolium castaneum [14] = assay: Insecticidal activity against adult Tribolium castaneum (red flour beetle) assessed as repellent activity at 0.016 nL/cm2 after 4 hr; outline: as §2
[15] = system: Liposcelis bostrychophila; assay: Insecticidal activity against adult Liposcelis bostrychophila (booklice) assessed as repellent activity at 3.2 nL/cm2 after 4 hr; outline: as §1
Tribolium castaneum [16] = assay: Insecticidal activity against adult Tribolium castaneum (red flour beetle) assessed as repellent activity at 1.6 nL/cm2 after 2 hr; outline: as §2
Tribolium castaneum [17] = assay: Insecticidal activity against adult Tribolium castaneum (red flour beetle) assessed as repellent activity at 1.6 nL/cm2 after 4 hr; outline: as §2
[18] = system: Liposcelis bostrychophila; assay: Insecticidal activity against adult Liposcelis bostrychophila (booklice) assessed as repellent activity at 1.6 nL/cm2 after 4 hr; outline: as §1
Tribolium castaneum [19] = assay: Insecticidal activity against adult Tribolium castaneum (red flour beetle) assessed as repellent activity at 0.016 nL/cm2 after 2 hr; outline: as §2
Tribolium castaneum [20] = assay: Insecticidal activity against adult Tribolium castaneum (red flour beetle) assessed as repellent activity at 0.16 nL/cm2 after 4 hr; outline: as §2

SMILES	Repellency [1] [%]	Repellency (Tribolium castaneum [2]) [%]	Repellency [3] [%]	Repellency [4] [%]	Repellency [5] [%]	Repellency [6] [%]	Repellency [7] [%]	Repellency (Tribolium castaneum [8]) [%]	Repellency (Tribolium castaneum [9]) [%]	Repellency (Tribolium castaneum [10]) [%]	Repellency [11] [%]	Repellency [12] [%]	Repellency (Tribolium castaneum [13]) [%]	Repellency (Tribolium castaneum [14]) [%]	Repellency [15] [%]	Repellency (Tribolium castaneum [16]) [%]	Repellency (Tribolium castaneum [17]) [%]	Repellency [18] [%]	Repellency (Tribolium castaneum [19]) [%]	Repellency (Tribolium castaneum [20]) [%]
CC(C)=CCC[C@@H](C)CCO [(+)-CITRONELLOL]	66	96	66	96	52	64	82	40	88	64	76	28	36	48	44	82.5	75	32	44	66
CC(C)=CCC[C@@H](C)CC=O [CITRONELLAL]	20	-4	-10	36	-4	6	34	-20	16	10	4	-10	0	-16	12	-12	-16	-10	4	6
C=C(C)[C@H]1CC=C(C)CC1 [D-LIMONENE]	-20	-4	-4	36	-10	-18	40	20	20	2	30	-6	12	-36	-22	-22	-44	-4	-36	8
CCN(CC)C(=O)c1cccc(C)c1 [DIETHYLTOLUAMIDE]	84	90	100	96	82	92	94	-34	92	0	94	46	-46	-4	64	6	-12	42	0	-16
CC(C)=CCC/C(C)=C/CO [GERANIOL]	90	86	95	86	84	96	92	-10	96	14	82.5	42	-14	-10	74	58	60	44	-12	14
